This note sets out measurements from the RNAGym collection of RNA variant scans (doi:10.1126/science.aae0568).

This sample holds only a part of the variants without activity.

B1: tRNA (parent)
chain: GUUCCGUUGGCGUAAUGGUAACGCGUCUCCCUCCUAAGGAGAAGACUGCGGGUUCGAGUCCCGUACGGAACG

The variants in the series derive from B1. The series can be described thus: yeast fitness relative to wild type (ratio to wild type); higher = fitter; tRNA-Arg(CCU), competitive growth, 37 C, YPD. In a few lines: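 Gene amplicons from the start population and from each of six end populations were read by 100-nucleotide paired-end sequencing. Those end populations came from pooled Saccharomyces cerevisiae strains carrying tRNA-Arg(CCU) gene variants at the native locus, competed in YPD at 37°C for 24 hours. Fitness relative to wild type was worked out from changes in genotype frequencies. Genotypes needed ≥ 100 starting reads, and estimates < 0.5 were set to 0.5.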
With GUUUCGUUGGCGUAAUGGUAACGCGUCUCCCUCCUAAGGAGAAGACUGCGGGUUCGAAUCCCGUACGGAACG, the yeast fitness is 0.838.
Take GUUCCGUUGGCGUAAUGGUAACGCGCCUCCCUCCUAAGGAGAAGACUGCUGGUUCGAGUCCCGUACGGAACG: the yeast fitness is 0.733.
Then GUUACGUUGGCGUAAUGGUAACGCGUCUUCCUCCUAAGGAGAAGACUGCGGCUUCGAGUCCCGUACGGAACG, with not above 0.5; and GUUCCGUUGGCGUCAUGAUAACGCGUCUCCCUCCUAAGGAGAAGACUACGGGUUCGAGUCCCGUACGGAACG, with not above 0.5; and GUUCCGUUGGCGCAAUGGUAACGCGCCUCCCUCCUAAGGAGAAGACUGCGGGUUCGAGUCCCGUACGGAACG, with 0.809.
In the case of GUUCCGUUGGCGUAAUGGUAACGCGUCUACCUCCUAAGGAGAAGACUGCGGGUUCCAGUCCCGUACGGAACG, the yeast fitness was not above 0.5.
Turning to GUUCCGUUGGCGUAAUGGUCACGCGUCUCCGUCCUAAGGAGAAGACUGCGGGUUCGAGUCGCGUGCGGAACG, the yeast fitness was not above 0.5.
In the case of GUUCCGUUGGCGUAAUGGUAACGCGCCUCCCUCCUAAGGAGAAGAAUGCGGGUUCGAGUCUCGUACGGAACG, the yeast fitness was not above 0.5.
As for GUUCCGUUGGCGUGAUGGUUACGCGUCUCCCUCCCAAAGAGACGACUGCGGGUUCGAGUCCCGUACGGAACG, the yeast fitness is 0.635.
Then GUACCGUUAGCGUAAUGGUAACGCGUCUCCCUCCUAAGGAGAAGACUACGGGUUCGAGUCCCGUACGGAACG, with 0.621; and GUUCCGUUGGCGUAAUGGUAACGCGUCUCCCUCCUAAGGAGAAGACUGCGGGUACGAGUCGCGUACGGCACG, with 0.57.
Turning to GUUCCGUUGGCGUAAUGGUAGCGCGUCUCCCUCCCAAGGAGAAGACUGCGGGUUCGAGUCCCGUACGGAACG, the yeast fitness came out at 0.728.
As to GUUCCGUUGGCGUAAUGGUAACGCGUCUCCCUCUUAAGGAGAAGACUGCGGAUACGAGUCCCGUAUGGCACG, the yeast fitness was not above 0.5.
For GUUCCGUUGGCGUAAUGGUAACGCGUCUCCCUCCUAAGGAGAAGACUGCGGGUUCGACUCCCGUACGGACCG, the yeast fitness is 0.923.
Consider GUUCCGGUGGCGUAAUGGUAACGCGUCUCCCUCCUAAGGAGAAGUCUGCGGGUUAGAGUCCCGUACGGAACG, for which the yeast fitness is not above 0.5.
To GUUCCGUUGGCGUAAUGGUAAUGCGUGUCCCUCCUAAGGAGAAGACUGCGGGUUCGAGUCCCGUAUGGUACG belongs not above 0.5; to GUUCCGUUGGCGUAAUGGUAAGGCGUCUCCUUCCUAAGGAGAAGACUGCGGGUUCAAGUCCCGUACGGAACG, 1.16; to GUUCCGUUGGAGUAAUGGUAACGCGUCUCCCUCCUAAGGAGAAGACUGCGGGUUCGGGUCCCGUAUGGAACG, not above 0.5.
With GUGCCGUUGGCGUAAUAGUAACGAGUCUCCCUCAUAAGGAGAAGAGUGCGGGUUCGAGUCCCGUACGGAACG, the yeast fitness was not above 0.5.
To GUUCCGUUGGCGUAAUGGUAACGCGUCUCCCUCCUAAGGGGAAGAAUGCGGGUUCGAGUCUCGUACGGAACG belongs 0.782; to GUUCCGUUGGGGUAAUGGUAACGCGUCUCCCUCCUAAGGAGAAGACUGCGGCUUCGAGUCCCGUACCGAACG, not above 0.5; to GUUGCGUUGGCUUCAUGGUAACGCGUCUCCCUCCUAAGGAGAAGACUGUGGGUUCGAGUCCCGUUCGGAACG, not above 0.5.
Turning to GUUCCGUUGGCGUAAUGGUAACGCGUCUCUCUCCUAAGGAGAAGACUGCGGGUUCGAGUCCCGUGCGGAACG, the yeast fitness was 0.932.
With GUUCCCUUGGCGUAAUGGUAACGCGUCUCCCUCCUAAGGAGAAGACUGCGGGUUCGAGUCCCAUACGGAACG, the yeast fitness worked out at 0.911.
Regarding GUUGCGUUGGCGUAAUGGUAGCGGGUCUCCCUCUUAAGGAGAAGACUGCGGGCUGGAGUCCAGUACGGAACG, the yeast fitness was not above 0.5.
In the case of GUUCCGUUGGCGUAAUGGUAACGCGUGUCCCUCCUAAGGACAAGACUGCGGGUUCGAGUCCCGUAUGGAACG, the yeast fitness turned out to be 0.747.
On to GUUCCGUUGGCGUAAUGGUAACGGGUCUCCCUCCUAAGGAGAAGACUGCGGGUUUGAGUCACGUACGGAACG, for which the yeast fitness was determined as 0.515.
As for GUUCUGUUGGCGUAAUGGUAACGCGACUCCCUCCUAAGGAGAAGACUGCGGGUUCGAGUCCCGUACGCAACG, the yeast fitness was 0.663.
Take GUUCCGUUGGCGAAAUGGUAACGCGUCUCCCUCCUAAGGAGAAGACUGCGGGUUCGAGUCUCGUACGGAUCG: the yeast fitness was 0.708.
For GUUCAGUUGGCGUAAUGGUAACGCGUCUCCCUCCUAAGGAGUAGACUGCGGGUUCGAAUCCCGUACGGAACG, the yeast fitness came out at 0.614.
To GUUCCGUUGGCGUAAUGGUAACGGGUCUCCCUUCUAAGGAGAGGACUGCGGGUUCGAGUCCCGUACGGAACG belongs not above 0.5; to GCUCCGUUGGCGUAAUGGUUACGCGUCUCCCUCGUAAGGAGGUGACUGCGGGUUCGAGUCCCGUGCGGAACG, not above 0.5; to GUUCCGUUGGCGUAAUGGUAACGCGUCUACCUCCUAAGGAGAAGACUCCGGGUUCGAGUCCCGUACGGAACG, 0.613.
With GUUCCGUUGGUGUAAUGGUAACGCGUUUACCUGCUAAGGAGAAGACUGCGGGUUCGAGUCCCGUAAGGAACG, the yeast fitness is not above 0.5.
On to GUUCCGUUGGCGUAAUAGUAACGCCUCUCCCUCCUAAGAAGAAGACUGCGGGUUCGAGUCCCGUACGGAACG, for which the yeast fitness was not above 0.5.
On to GUUGCGUUGGCGUAAUGGUAACGCGUCUCCCUCCUAAGGAGAAGACUGUGGGUGCGAGUCCCGUACGGAACG, for which the yeast fitness is not above 0.5.
For GUUGCGUUGGCGUAAUGGUAACGCGUUUCCCUCCUAAGGAGAAGACUGCGGGUUCGAGUCCCGUACGGAACG, the yeast fitness was found to be 0.789.
